In series [1] the test system is HaCaT. Briefly: Cytotoxicity against human HaCaT cells at 1 to 50 uM after 24 hrs by LDH release assay. The class given is cell-based. In a few lines: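 HaCaT cells were grown in high-glucose DMEM with 10% FBS to 80% confluency. They were exposed 24 h to compound at 1–50 µM (final DMSO ≤0.1%). LDH release was expressed as a percentage of Triton X-100 lysis (100%); mean of three experiments.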

Series [2] has as its system HaCaT. Briefly: Antiproliferative activity against human HaCaT cells after 24 hrs by BrdU incorporation assay. Format: functional, cell-based. In short, it runs like this: (§1)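 HaCaT human keratinocytes were grown in high-glucose DMEM with 10% FBS and 2 mM L-glutamine at 37 °C and 5% CO2 to 80% confluency. Cells were treated 24 h with compound at 1, 10 or 50 µM (final DMSO ≤0.1%). Proliferation was read by BrdU incorporation as % of DMSO control; three experiments.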

The subject of series [3] is HaCaT. Kind of series: Antiproliferative activity against human HaCaT cells at 10 uM after 24 hrs by BrdU incorporation assay. The class given is functional, cell-based. In short, it runs like this: as §1
The subject of series [4] is HaCaT. Briefly: Antiproliferative activity against human HaCaT cells at 50 uM after 24 hrs by BrdU incorporation assay. Format: functional, cell-based. In short, it runs like this: as §1
Series [5] deals with HaCaT. Kind of series: Antiproliferative activity against human HaCaT cells at 1 uM after 24 hrs by BrdU incorporation assay. The class given is functional, cell-based. In short, it runs like this: as §1
The target in series [6] is T1, Prostaglandin G/H synthase 1 (Mus musculus, UniProt P22437).
T1 sequence (P22437 whole entry): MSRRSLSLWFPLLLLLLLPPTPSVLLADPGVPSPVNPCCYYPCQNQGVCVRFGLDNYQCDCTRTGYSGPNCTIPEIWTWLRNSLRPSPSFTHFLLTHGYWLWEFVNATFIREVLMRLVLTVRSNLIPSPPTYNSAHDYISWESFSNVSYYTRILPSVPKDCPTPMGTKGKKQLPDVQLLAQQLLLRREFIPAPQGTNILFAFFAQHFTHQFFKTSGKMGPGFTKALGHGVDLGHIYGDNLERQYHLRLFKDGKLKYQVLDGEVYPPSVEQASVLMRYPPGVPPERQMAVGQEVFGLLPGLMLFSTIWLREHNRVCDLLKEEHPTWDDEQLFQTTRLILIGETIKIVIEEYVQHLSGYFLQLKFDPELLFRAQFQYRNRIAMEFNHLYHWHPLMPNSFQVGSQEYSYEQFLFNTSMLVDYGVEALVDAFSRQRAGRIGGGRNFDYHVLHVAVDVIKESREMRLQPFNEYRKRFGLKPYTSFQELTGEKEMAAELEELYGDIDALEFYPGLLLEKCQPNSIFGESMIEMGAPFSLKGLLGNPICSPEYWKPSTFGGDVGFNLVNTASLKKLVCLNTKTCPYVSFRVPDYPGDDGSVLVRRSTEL
Kind of series: Inhibition of COX-1 in mouse J774 cells assessed as reduction in PGE2 level using arachidonic acid as substrate preincubated for 15 mins followed by incubation with arachidonic acid for 30 mins by radio immunoassay. The class given is cell-based. In short, it runs like this:
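Murine J774 macrophages (2.5 × 10^5 cells/mL) were adhered 2 h at 37 °C and given fresh medium. Cells were pretreated with compound at 100 µM for 15 min, then incubated 30 min at 37 °C with 15 µM arachidonic acid. Supernatant PGE2 was measured by RIA as % inhibition versus control; triplicate wells, three experiments, IC50 from a sigmoidal variable-slope fit.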

Series [7] addresses T2, Prostaglandin G/H synthase 2 (Mus musculus, UniProt Q05769).
T2 sequence (Q05769 whole entry): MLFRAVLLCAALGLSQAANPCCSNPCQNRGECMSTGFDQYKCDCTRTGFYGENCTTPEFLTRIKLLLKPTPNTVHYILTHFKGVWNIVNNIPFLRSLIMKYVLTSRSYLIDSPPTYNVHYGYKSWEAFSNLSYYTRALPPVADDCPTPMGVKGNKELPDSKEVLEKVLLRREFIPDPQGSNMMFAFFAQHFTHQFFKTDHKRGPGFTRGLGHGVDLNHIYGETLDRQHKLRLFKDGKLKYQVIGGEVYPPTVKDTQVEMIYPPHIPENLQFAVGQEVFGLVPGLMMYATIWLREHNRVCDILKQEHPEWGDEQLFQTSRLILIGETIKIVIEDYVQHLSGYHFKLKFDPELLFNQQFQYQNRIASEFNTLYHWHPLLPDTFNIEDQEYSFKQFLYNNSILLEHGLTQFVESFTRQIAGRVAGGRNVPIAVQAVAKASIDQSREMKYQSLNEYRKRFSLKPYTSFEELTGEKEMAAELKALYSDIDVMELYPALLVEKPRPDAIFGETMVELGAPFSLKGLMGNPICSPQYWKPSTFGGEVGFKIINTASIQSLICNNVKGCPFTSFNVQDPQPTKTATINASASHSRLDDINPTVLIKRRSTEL
Briefly: Inhibition of COX-2 in mouse J774 cells assessed as reduction in LPS-induced PGE2 level incubated for 24 hrs by radio immunoassay. Format: cell-based. In a few lines:
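Murine J774 macrophages were stimulated for 24 h with E. coli LPS (10 µg/mL) to induce COX-2, with or without compound (0.001–10 µM). Supernatant PGE2 was measured by RIA as % inhibition of production versus control; triplicate wells, mean of three experiments, IC50 from a sigmoidal variable-slope fit.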

For another series, the species on record is Mus musculus. Briefly: Selectivity ratio of IC50 for mouse COX-1 to IC50 for mouse COX-2. In a few lines:
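In J774 cells, the ratio was taken as COX-1 IC50 over COX-2 IC50. COX-1 activity: 15 min compound pretreatment, then 30 min with 15 µM arachidonic acid. COX-2 activity: 24 h LPS (10 µg/mL) induction with compound. PGE2 was measured by RIA in both; IC50 values came from sigmoidal fits of three experiments.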

Active and inactive are the calls of the source. The rule behind the calls is not given here.

On to `Cc1c(CCOCCCF)cc(-c2ccc(S(C)(=O)=O)cc2)n1-c1cccc(F)c1`, for which the Activity result in the series on HaCaT [1] is reported as “Non-toxic”. Moreover, the outcome in the series on HaCaT [2], with HaCaT [3], with HaCaT [4] and in the series on HaCaT [5] was inactive. The values for the IC50 in series [6] and in series [7] were more than 100000 nM and 135 nM, respectively. Besides, the Ratio IC50 in the series listed under Mus musculus was more than 2860.

Regarding `Cc1c(CCOCCCF)cc(-c2ccc(S(C)(=O)=O)cc2)n1-c1ccc(F)c(F)c1`, the Activity result was “Non-toxic” with HaCaT [1] and “Dose-dependent effect” with HaCaT [2]. The result in the series with HaCaT [3] and in the series with HaCaT [4] was Active. Besides, in the series on HaCaT [5], the outcome was inactive. Besides, the figures for the IC50 in series [6] and in series [7] were more than 100000 nM and 19 nM, respectively. Also, the Ratio IC50 in the series filed under Mus musculus is more than 5260.

In the case of `CCCOCCc1cc(-c2ccc(S(C)(=O)=O)cc2)n(-c2cccc(F)c2)c1C`, in the series with HaCaT [1], the Activity entry is listed as “Non-toxic”. Also, the result with HaCaT [2], in the series on HaCaT [3], with HaCaT [4] and in the series with HaCaT [5] was inactive. The IC50 is more than 100000 nM in series [6] and 13 nM in series [7]. In the series listed under Mus musculus, the Ratio IC50 is more than 7690.

As to `Cc1c(CCOCCF)cc(-c2ccc(S(C)(=O)=O)cc2)n1-c1ccc(F)c(F)c1`, the Activity result is “Non-toxic” in the series with HaCaT [1] and “Dose-dependent effect” in the series on HaCaT [2]. Moreover, the outcome in the series with HaCaT [3] and in the series on HaCaT [4] was Active. In the series with HaCaT [5], the result was inactive. Besides, the concentration for half-maximal inhibition (IC50) was more than 100000 nM in series [6] and 29 nM in series [7]. In addition, the Ratio IC50 in the series filed under Mus musculus is more than 3450.

For the compound `Cc1c(CCOCCF)cc(-c2ccc(S(C)(=O)=O)cc2)n1-c1cccc(F)c1`, the values for the Activity entry in the series with HaCaT [1] and in the series with HaCaT [2] were “Non-toxic” and “Dose-dependent effect”, respectively. In addition, the result in the series with HaCaT [3] and with HaCaT [4] was Active. For the same compound, the result in the series on HaCaT [5] was inactive. Further, the concentration for half-maximal inhibition (IC50) in series [6] was more than 100000 nM; in series [7] it was 140 nM. Further, the Ratio IC50 in the series filed under Mus musculus is more than 714.

As for `CCCOCCc1cc(-c2ccc(S(C)(=O)=O)cc2)n(-c2ccc(F)c(F)c2)c1C`, the Activity entry was “Non-toxic” with HaCaT [1] and “Dose-dependent effect” with HaCaT [2]. Moreover, the outcome in the series with HaCaT [3] and in the series with HaCaT [4] was Active. Also, the result with HaCaT [5] was inactive. Moreover, the half-maximal inhibitory concentration (IC50) in series [6] is more than 100000 nM; in series [7], 18 nM. In addition, in the series listed under Mus musculus, the Ratio IC50 was more than 5560.

With `Cc1c(CCOCCF)cc(-c2ccc(S(C)(=O)=O)cc2)n1-c1ccc(F)cc1`, the Activity result was “Non-toxic” in the series with HaCaT [1] and “Dose-dependent effect” with HaCaT [2]. Besides, the outcome in the series with HaCaT [3] and with HaCaT [4] was Active. For the same compound, the result in the series with HaCaT [5] was inactive. Further, the IC50 in series [6] was more than 100000 nM; in series [7], 13 nM. The Ratio IC50 in the series listed under Mus musculus is more than 7690.
